Measurements pooled from the literature.
Each line is one published result; the experiments were not run side by side.
Target: Cytochrome P450 2C19 (CYP2C19, Homo sapiens, UniProt P33261)
Observed: enzyme activity
Action: inhibitor

Compound	technique	host	sample	time	pH	IC50 [µM]
CCc1cc(/C(C)=N/OCc2ccc(C3CCCCC3)c(C(F)(F)F)c2)ccc1CN1CC(C(=O)O)C1	–	human	liver microsomes	20 min	–	> 0.5
Nc1nc(N)c2nc(CNc3ccc(C(=O)c4ccccc4)cc3)cnc2n1	luciferase	–	–	–	–	25.1
COc1ccn2c(Nc3ccccc3F)c(-c3ccncn3)nc2c1	–	–	–	–	–	0.93
CC(CN1c2ccccc2Sc2ccccc21)N(C)C (stereo not drawn)	fluorescence	–	–	–	–	40.8
Nc1nc(N)c2nc(CNc3ccc(C(=O)NCCc4ccccc4)cc3)cnc2n1	luciferase	–	–	–	–	15.1
COc1ccc2c(Cc3ccccc3F)c3[n+](cc2c1OC)CCc1cc2c(cc1-3)OCO2	–	–	–	–	–	> 10
C=CC(=O)Nc1cc(Nc2nccc(Nc3cc(Cl)c(F)cc3C(C)(C)O)n2)c(OC)cc1N1CC[C@@H](N(C)C)C1	–	human	liver microsomes	–	–	> 30
C#CCN(Cc1cnc2nc(N)nc(N)c2n1)c1ccc(C(=O)N2CCC(C(=O)OC)CC2)cc1	luciferase	–	–	–	–	9.77
CCCCCNC(=N)N/N=C/c1c[nH]c2ccc(OC)cc12	fluorescence	–	–	–	–	1.17
C[C@H]1CN(c2n[nH]c3nc(N[C@H]4CC[C@H](NS(=O)(=O)CCC(F)(F)F)CC4)ncc23)CCO1	–	–	–	–	–	> 100
CCOC(=O)C1CCN(C(=O)c2ccc(N(CC)Cc3cnc4nc(N)nc(N)c4n3)cc2)CC1	luciferase	–	–	–	–	6.76
COc1ccc2[nH]c([S+]([O-])Cc3ncc(C)c(OC)c3C)nc2c1 (stereo not drawn)	–	human	liver microsomes	90 min	pH 7.4	0.662
